CHO parental Ca = counter-screen: ATP calcium response change in parental CHO cells; parental CHO-K1, ATP-induced calcium, Fluo-8 fluorescence; inhibition, % at 5.6 µM; 330,000 compounds, 0.63% hits; AID 463079;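 active = inhibition above that plate's mean sample inhibition plus 3 SD, cut at about 26% in these data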;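 also: 0% = ATP-challenged DMSO wells and 100% = DMSO wells without ATP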
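Material: parental CHO cells / Compound: single nominal dose of 5.6 µM per compound / Signal: Fluo-8 fluorescence / Replicates: singlicate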
OX1R antag-1 = blocks the human orexin 1 receptor; O43613; OX1R-expressing cells, FRET antagonist read-out; inhibition, % at 6.6 µM; 330,000 compounds, 1.8% hits; in the data active = inhibition mostly above about 38%, no sharp cut-off; inactive = mostly below about 40%;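 also: 0% = agonist challenge alone and 100% = reference antagonist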
GPR7 antag = human neuropeptides B/W receptor 1 antagonism; GPR7-expressing cells, fluorescence antagonist assay; inhibition, % at 4.4 µM; 290,000 compounds, 1.1% hits; AID 1861; in the data active = inhibition above about 16%, passing the limit was not always enough;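 also: cells stimulated with the agonist NPW; 0% = agonist with vehicle and 100% = vehicle without agonist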
Target sequence (P48145 whole entry, looked up): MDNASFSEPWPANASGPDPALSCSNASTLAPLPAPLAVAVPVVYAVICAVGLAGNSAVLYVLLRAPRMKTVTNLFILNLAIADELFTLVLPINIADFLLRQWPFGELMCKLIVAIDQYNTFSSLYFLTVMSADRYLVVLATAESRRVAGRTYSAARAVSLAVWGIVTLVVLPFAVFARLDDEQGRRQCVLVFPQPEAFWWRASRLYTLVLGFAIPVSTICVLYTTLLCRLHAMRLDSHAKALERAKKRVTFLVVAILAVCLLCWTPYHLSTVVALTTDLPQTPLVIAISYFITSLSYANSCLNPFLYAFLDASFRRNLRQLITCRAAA
OX1R antag-2 = antagonists of human orexin 1 receptor | CHO/OX1R cells, Fluo-8 calcium fluorescence, orexin A | inhibition, % at 5 µM | 330,000 compounds, 0.43% hits | AID 434989;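 active = inhibition above its plate's threshold, mean inhibition of all tested compounds on the plate plus 3 SD, cut at about 37% in these data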;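 also: 0% = orexin A challenge wells and 100% = SB-334867-A antagonist wells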
TAAR1 antag = human TAAR1 antagonism; Q96RJ0; CHO RD-HGA16 TAAR1, Fluo-8 calcium fluorescence, antagonist; inhibition, % at 3 µM; 360,000 compounds, 1.5% hits; AID 624466;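 active = inhibition above a per-plate cutoff, the mean inhibition of test compounds on that plate plus 3 SD, cut at about 49% in these data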;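 also: 0% = DMSO plus EC80 beta-PEA response and 100% = DMSO alone without agonist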
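Assay system: RD-HGA16 CHO cells with stable hTAAR1 and Gα16 / Reagent: EC80 β-phenethylamine stimulus / Doses: 3 µM, single point / Timing: dye loading 75 min at 37 °C, then 30 min room temperature / Measured by: Fluo-8 intracellular calcium dye fluorescence, real-time kinetic reads / Controls: vehicle wells and EC80 agonist wells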
TAAR1 ag = agonists of human TAAR1. 360,000 compounds, 0.99% hits. CHO RD-HGA16 TAAR1, Fluo-8 calcium fluorescence; vehicle wells 0%, saturating PEA agonist 100%. activation, % at 3 µM. Q96RJ0. AID 624467;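 active = activation above the mean activation of all test compounds in the run plus 3 SD, cut at about 38% in these data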
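Repeats: no replicates (n 1) | Material: CHO-derived RD-HGA16 cells with stable Gα16 and human TAAR1 | Technique: Kinetic Fluo-8 calcium fluorescence | Schedule: 17-24 h seeding, 75 min 37 °C dye, 30 min RT | Evaluation: % activation from peak over basal fluorescence ratio, DMSO-to-PEA scaled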
TAAR1 nonsel count = counter-screen for TAAR1 antagonists: nonselective antagonists | counterscreen cell line, calcium fluorescence, antagonist mode | 2,400 compounds, 77% hits | AID 651780 | shares compounds with TAAR1 antag | inhibition, % at 3 µM; in the data active = inhibition above about 22%;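 also: CHO-Ga16 host cells stimulated with ATP at an EC80 level; 0% = agonist EC80 plus vehicle and 100% = vehicle without agonist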
TAAR1 ant conf = human TAAR1 antagonism, confirmed | 2,400 compounds, 40% hits | shares compounds with TAAR1 antag | inhibition, % at 3 µM | TAAR1-expressing cells, fluorescence antagonist read-out; in the data active = inhibition above about 49%;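 also: CHO-Ga16 host cells challenged with agonist PEA near its EC80; 0% = agonist at EC80 plus vehicle and 100% = vehicle with no agonist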
Ga16 ag counter = counter-screen for TAAR1 antagonists: nonselective Ga16 agonists; shares compounds with TAAR1 antag; Ga16-expressing cells, calcium fluorescence, agonist counterscreen; activation, % at 3 µM; 2,400 compounds, 18% hits; AID 651953; in the data active = activation above about 12%;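 also: 0% = vehicle wells and 100% = saturating stimulus response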
TAAR1 ag counter = TAAR1 agonism, antagonist counter-screen; shares compounds with TAAR1 antag; hTAAR1 cell line, fluorescence activation, agonist mode; activation, % at 3 µM; 2,400 compounds, 2% hits; in the data active = activation above about 37%;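 also: CHO cells stably expressing TAAR1 with calcium dye readout; 0% = DMSO vehicle and 100% = full agonist response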
The depositor's hits bear a star. Rows were chosen to be rich in hits. Some 4.6% of all compounds tested hit in one or more screens of this group.

For CCOC(=O)C1=C(CC)Nc2ccccc2N=C1NC(=O)c1oc2ccccc2c1C the results were CHO parental Ca -5, OX1R antag-1 27, GPR7 antag -13, OX1R antag-2 -11, TAAR1 antag 74*, TAAR1 ag 4, TAAR1 nonsel count 27*, TAAR1 ant conf 53*, Ga16 ag counter 5 and TAAR1 ag counter 2.
For CCN(C(=O)Cc1cccs1)c1nnc(-c2cccnc2)s1 the results were CHO parental Ca -28, OX1R antag-1 27, GPR7 antag -13, OX1R antag-2 -18, TAAR1 antag 15 and TAAR1 ag 1.
Screening O=C1N=c2ccccc2=C1c1sc(=S)n(CC2CCCO2)c1O (stereo not given) returned CHO parental Ca -10, OX1R antag-1 11, GPR7 antag -3, OX1R antag-2 -24, TAAR1 antag -12 and TAAR1 ag 2.
`COC(=O)[C@]12CCCCC=C1N(CCC1=CCCCC1)C(=O)[C@H](CC(=O)NCCc1ccccc1OC)C2` gave TAAR1 antag 40 and TAAR1 ag 34.
`O=C(NCc1ccccc1)C(c1ccco1)N1CCN(c2ccccc2F)CC1` (stereo not given) gave TAAR1 antag -6 and TAAR1 ag 1.
For Cc1c(-c2ccccc2)[n+](=O)c(-c2ccco2)c(C)n1[O-] the results were CHO parental Ca -6, OX1R antag-1 15, GPR7 antag -5, OX1R antag-2 -8, TAAR1 antag -8 and TAAR1 ag 3.
For COc1ccc(/C=N/NC(=O)c2cccnc2)cc1COc1ccc([N+](=O)[O-])c(C)c1 the results were CHO parental Ca -6, OX1R antag-1 13, GPR7 antag 14, OX1R antag-2 -7, TAAR1 antag 64*, TAAR1 ag 16, TAAR1 nonsel count 38*, TAAR1 ant conf 53*, Ga16 ag counter 12* and TAAR1 ag counter 11.
Screening NC(=O)c1nsc(C(=O)N(c2cccc(O)c2)C(C(=O)NC2CCCC2)c2ccc(Cl)cc2)c1N (stereo not given) returned CHO parental Ca -2, OX1R antag-1 -2, GPR7 antag -13, OX1R antag-2 3, TAAR1 antag 66*, TAAR1 ag 0, TAAR1 nonsel count 25*, TAAR1 ant conf 53*, Ga16 ag counter 6 and TAAR1 ag counter 12.
COc1ccc(C(=O)NC(=S)NNC(=O)c2ccc(NC(C)=O)cc2)cc1Br was read as CHO parental Ca -23, OX1R antag-1 11, GPR7 antag -1, OX1R antag-2 -33, TAAR1 antag -7 and TAAR1 ag 10.
Screening COCCNC(=O)/C(C#N)=C1\N=C(NC(=O)c2ccco2)c2ccccc21 returned TAAR1 antag -14 and TAAR1 ag 0.
O=C(Nc1ccc2oc(-c3cccnc3)nc2c1)c1ccc(Br)o1 was read as CHO parental Ca -7, OX1R antag-1 13, GPR7 antag -7, OX1R antag-2 -12, TAAR1 antag 52*, TAAR1 ag 20, TAAR1 nonsel count 17, TAAR1 ant conf 25, Ga16 ag counter 4 and TAAR1 ag counter 5.
